Bioassay records (PubChem BioAssay)
PglD inh – blocks C. jejuni PglD acetyltransferase activity; purified PglD enzyme, DTNB colorimetric CoA detection; inhibition, % at 12.5 µM; AID 602405; hit rate 0.098% among 360,000; in the data active = inhibition above about 16%, passing the limit was not always enough; inconclusive = no clear call, values can overlap the other calls
Cneo AK release – Cryptococcus neoformans lysis via adenylate kinase release; C. neoformans lysis, adenylate kinase release luminescence, 4 h; normalised: neutral wells 0, clomiphene wells 100; lysis activity, % at 15 µM; hit rate 0.2% among 360,000;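 active = mean lysis activity across replicates of at least 80%, whatever share of replicates individually reach that level; inactive = mean lysis activity below 80%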
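Assay system: log-phase C. neoformans yeast / Quantity: yeast cell density of 5 × 10^6 cells/mL / Medium: fresh YPD growth medium / Compound: single dose / Timing: static 4 h at 37 °C with compound, 1 h detection / Measured by: adenylate kinase release luminescence / Read-out: lysis from increased AK signal / Benchmarks: Clomiphene as positive lysis control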
Ecoli rRNA inh – selective bacterial rRNA inhibition in E. coli | E. coli WT GFP vs humanized-ribosome RFP mutants, fluorescence, 24 h; hits give low values; DMSO median 0, no signal -100 | GFP signal change (wild-type ribosome), % (test concentration not listed) | hit rate 1.6% among 350,000;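 active = significant combined selectivity score with lowered wild-type GFP, culture density cut under 30%, mutant RFP and density less affected; inactive = any of these conditions unmet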
Mot1-301 SUMO – SUMOylation pathway inhibition by Mot1-301 growth rescue; S. cerevisiae Mot1-301 growth rescue, ATP luminescence, 38.5C; percent above DMSO median, 100 means doubled; growth rescue, % at 18.8 µM; hit rate 1% among 320,000;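 active = every valid replicate shows activation above 250% relative to neutral control wells; inactive = the rest, any valid replicate at or below 250%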
CR mimetic SO – caloric restriction mimetics inhibiting age-related superoxide in yeast | hit rate 0.18% among 330,000 | superoxide response (% of plate mean), % at 10 µM | S. cerevisiae aged cells, superoxide DHE fluorescence; hits give low values | AID 2690;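 active = superoxide response under a set limit, about three screen SD below normal, cut at about 65% in these data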;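 also: yeast aged for seven days with compound at 30 °C before DHE staining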
AID977621 – wild-type E. coli growth inhibition versus H69 humanized strain – H69 mutant RFP, wild-type GFP, cherry-pick, dose response; 1,900 tested, under 10 active; activity change, negative = inhibition at 50 µM; fluorescence, 24 h; AID 977621; shares compounds with Ecoli rRNA inh;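 active = Wild-type ribosome reporter drop at least double the humanized mutant ribosome reporter drop, growth loss under a set limit; inconclusive = no clear call, values can overlap the other calls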;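 also: wild-type GFP and H69 mutant RFP strains grown together 50/50 in each well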
AID977628 – growth of wild-type and h24-humanized E. coli strains – h24 mutant RFP vs wild-type GFP, cherry-pick, dose response; 1,900 tested, under 10 active; AID 977628; activity change, negative = inhibition at 50 µM; E. coli WT GFP strain growth, fluorescence, 24 h; shares compounds with Ecoli rRNA inh;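 active = compound lowering the normal-ribosome reporter at least twice as much as the humanized-ribosome reporter, growth loss under a set limit; inconclusive = no clear call, values can overlap the other calls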;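 also: wild-type GFP and h24 humanized RFP strains co-cultured 1 to 1 per well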
Numbers stand for hits. This is a sample that favours compounds with a hit; in the whole collection about 2.2% have one here.

Cn1c(=O)c2c(-c3ccccc3)n(-c3cc([N+](=O)[O-])ccc3N)cc2n(C)c1=O was read as PglD inh inactive, Cneo AK release inactive, Ecoli rRNA inh -14, AID977621 inactive and AID977628 inactive.
CCC(C(=O)Nc1cccc(OC)c1)n1nc(C)c2c(C)n(-c3ccccc3)nc2c1=O (stereo not given) was read as PglD inh inactive, Cneo AK release inactive, Ecoli rRNA inh inactive, Mot1-301 SUMO inactive and CR mimetic SO inactive.
`COc1ccccc1C(=O)Nc1ccc2c(c1)C(=O)N(C)C[C@@H](OC)[C@H](C)CN(CC1CC1)[C@@H](C)CO2` gave PglD inh inactive, Cneo AK release inactive and Ecoli rRNA inh inactive.
`O=C(O)c1cc2ccc3ccccc3c2[nH]1` gave Ecoli rRNA inh -26, Mot1-301 SUMO inactive, CR mimetic SO inactive and AID977621 inactive.
Screening O=C(Cc1cccc(NC(=O)C2CCN(C(=O)CCc3ccccc3)CC2)c1)Nc1cccc(C(=O)N2CCCC2)c1 returned PglD inh inactive, Cneo AK release inactive, Ecoli rRNA inh -19, Mot1-301 SUMO inactive, CR mimetic SO inactive and AID977621 inactive.
`O=C(O)C1CC(O)CN1S(=O)(=O)c1ccc2ccccc2c1` (stereo not given) gave PglD inh inactive, Cneo AK release inactive, Ecoli rRNA inh inactive, Mot1-301 SUMO inactive and CR mimetic SO inactive.
Screening Clc1ncnc2scc(-c3ccccc3)c12 returned PglD inh inactive, Cneo AK release inactive, Mot1-301 SUMO inactive and CR mimetic SO inactive.
For C[C@@H]1CN([C@H](C)CO)S(=O)(=O)c2ccc(C#CC3CC3)cc2O[C@@H]1CN(C)Cc1cncnc1 the results were Ecoli rRNA inh inactive.
`CCn1c(COc2cccc(OC)c2)nnc1SCC(=O)Nc1cc(OC)ccc1OC` gave PglD inh inactive, Cneo AK release inactive, Ecoli rRNA inh -23, Mot1-301 SUMO inactive, CR mimetic SO inactive, AID977621 inactive and AID977628 inactive.
`O=C(O)c1cccc(S(=O)(=O)NCCc2ccccc2)c1` gave Ecoli rRNA inh inactive, Mot1-301 SUMO inactive and CR mimetic SO inactive.
CO[C@H]1CC[C@H]2CCN(C)C(=O)[C@H](C)[C@@H](OC)CN(C)C(=O)c3cccc(C#N)c3OC[C@H]1O2 was read as PglD inh inactive, Cneo AK release inactive and Ecoli rRNA inh inactive.
COC(=O)c1ccc2nc(-c3ccc(OC)c(OC)c3)c(Cc3ccc(C)cc3)n2c1 was read as PglD inh inactive, Cneo AK release inactive, Ecoli rRNA inh -15 and AID977621 inactive.
O=C(N[C@H]1CC[C@H](CCNS(=O)(=O)c2ccccc2)O[C@@H]1CO)c1cnccn1 was read as PglD inh inactive, Cneo AK release inactive and Ecoli rRNA inh inactive.
CN(C)C(=O)[C@@H]1[C@@H](CO)[C@@H]2Cn3c(ccc(-c4ccccc4F)c3=O)[C@H]1N2C(=O)c1ccccc1 was read as PglD inh inactive, Cneo AK release inactive and Ecoli rRNA inh inactive.
For O=C(Nc1cccc(F)c1)N1C[C@H]2[C@@H](c3ccccc31)[C@H](CO)N2C(=O)c1ccccn1 the results were PglD inh inactive, Cneo AK release inactive and Ecoli rRNA inh inactive.
For CC(=O)c1ccc(NC(=O)c2ccc([N+](=O)[O-])o2)cc1 the results were PglD inh inactive, Cneo AK release inactive, Ecoli rRNA inh -15.0, Mot1-301 SUMO inactive, CR mimetic SO inactive and AID977628 inactive.
`Nc1c(Cl)cc(C2=NCCn3nc4ccccc4c32)cc1Cl` gave PglD inh inactive, Cneo AK release inactive, Ecoli rRNA inh -20, Mot1-301 SUMO inactive, CR mimetic SO inactive and AID977621 inactive.
`Cc1ccccc1-c1cnc2c(c1)C(=O)N([C@H](C)CO)C[C@H](C)[C@@H](CN(C)C(=O)c1ccncc1)O2` gave PglD inh inactive, Cneo AK release inactive and Ecoli rRNA inh inactive.
`Cc1cc(N2CCC(C(=O)Nc3ccc(F)cc3)CC2)nc(-c2ccccc2)n1` gave PglD inh inactive, Cneo AK release inactive, Mot1-301 SUMO inactive and CR mimetic SO inactive.
Screening COc1ccc(OC)c(N(CC(=O)Nc2ccccc2F)S(=O)(=O)c2ccccc2)c1 returned Ecoli rRNA inh -24.0, Mot1-301 SUMO inactive, CR mimetic SO inactive and AID977621 inactive.
Screening CC(=O)Oc1c(Cl)cc(N(C(C)=O)S(=O)(=O)c2ccccc2)c2ccccc12 returned PglD inh inactive, Cneo AK release inactive, Ecoli rRNA inh -37, Mot1-301 SUMO inactive, CR mimetic SO inactive and AID977621 inconclusive.
`C[C@H](CO)N1C[C@H](C)[C@H](CN(C)C(=O)CCCN(C)C)OCCCC[C@H](C)Oc2ccc(NC(=O)Nc3cccc4ccccc34)cc2C1=O` gave PglD inh inactive, Cneo AK release inactive, Ecoli rRNA inh inactive, AID977621 inactive and AID977628 inconclusive.
Screening Cc1ccc(S(=O)(=O)NCCSc2nnnn2C)cc1 returned PglD inh inactive, Cneo AK release inactive, Ecoli rRNA inh inactive, Mot1-301 SUMO inactive and CR mimetic SO inactive.
CCN(CC)c1ccc(C(=C2C=CC(=[N+](CC)CC)C=C2)c2ccc(N(CC)CC)cc2)cc1 was read as PglD inh inactive and Cneo AK release inactive.
Screening COc1ccc2c3c([nH]c2c1)[C@@H](CO)N(Cc1cccnc1)CC31CN(C(=O)c2cccnc2)C1 returned Ecoli rRNA inh inactive.
`COc1ccc(NS(=O)(=O)c2cccc3ccccc23)cc1` gave PglD inh inactive, Cneo AK release inactive, Ecoli rRNA inh -39, Mot1-301 SUMO inactive, CR mimetic SO inactive and AID977621 inactive.
`C[C@@H]1CCc2cnnn2COC[C@H](Cc2ccccc2)NC1=O` gave Ecoli rRNA inh inactive.
For CCC(=O)N1CC[C@@H]2[C@H]1c1cc(C#Cc3cccc(OC)c3)ccc1N[C@@H]2CO the results were PglD inh inactive, Cneo AK release inactive and Ecoli rRNA inh inactive.
